# NRP1-CendR mod = NRP-1/CendR interaction modulation. O14786. FAM-RPARPAR peptide binding to NRP-1, fluorescence polarization. inhibition, % at 25 µM. actives 0.85% (n = 360,000). AID 602438;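 active = inhibition or corrected inhibition above about 18%, plus a signal ratio from 0.5 to 1.5, limit read from the data, passing the limit was not always enough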
# Target sequence (O14786 whole entry, looked up): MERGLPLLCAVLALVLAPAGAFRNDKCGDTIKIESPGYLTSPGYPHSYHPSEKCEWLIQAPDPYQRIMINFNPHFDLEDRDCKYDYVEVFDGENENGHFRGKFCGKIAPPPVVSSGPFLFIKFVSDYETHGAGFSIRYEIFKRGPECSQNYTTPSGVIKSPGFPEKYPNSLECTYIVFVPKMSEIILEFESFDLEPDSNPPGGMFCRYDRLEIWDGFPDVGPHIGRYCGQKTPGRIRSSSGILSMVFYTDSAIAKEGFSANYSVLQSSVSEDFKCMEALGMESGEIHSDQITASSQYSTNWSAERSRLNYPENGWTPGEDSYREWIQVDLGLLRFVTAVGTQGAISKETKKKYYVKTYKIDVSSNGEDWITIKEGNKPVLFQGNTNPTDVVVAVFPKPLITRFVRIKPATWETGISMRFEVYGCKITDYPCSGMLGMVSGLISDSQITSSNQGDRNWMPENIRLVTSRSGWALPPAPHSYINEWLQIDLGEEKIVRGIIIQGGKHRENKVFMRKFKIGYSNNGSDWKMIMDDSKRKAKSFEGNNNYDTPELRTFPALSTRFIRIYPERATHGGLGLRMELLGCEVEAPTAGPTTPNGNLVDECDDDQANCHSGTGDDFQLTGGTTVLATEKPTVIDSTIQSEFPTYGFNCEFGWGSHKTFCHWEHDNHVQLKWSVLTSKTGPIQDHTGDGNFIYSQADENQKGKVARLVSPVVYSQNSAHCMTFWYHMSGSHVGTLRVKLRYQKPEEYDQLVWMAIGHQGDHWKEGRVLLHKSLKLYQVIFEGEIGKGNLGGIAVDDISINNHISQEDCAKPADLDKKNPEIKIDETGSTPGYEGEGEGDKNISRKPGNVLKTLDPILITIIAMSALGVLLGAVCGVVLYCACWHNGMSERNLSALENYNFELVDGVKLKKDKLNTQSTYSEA
# DAGLB inh = diacylglycerol lipase beta (human) inhibition | AID 504411 | inhibition, % at 5.17 µM | HEK293T DAGLB membrane lysate, EnzChek fluorogenic substrate | actives 0.059% (n = 340,000) | Q8NCG7; in the data active = inhibition above about 34%;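 note: 0% = enzyme with vehicle and 100% = wells lacking enzyme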
# Myeloid diff 2 = compounds promoting myeloid differentiation; ER-HoxA9 myeloid progenitors, lysozyme-GFP differentiation, flow cytometry; calls only at 10 µM; actives 1% (n = 360,000); AID 624256;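 active = normalized GFP-positive differentiation at or above the plate's own cutoff, the solvent-only control mean plus 3 SD; inconclusive = no clear call, values can overlap the other calls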;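 note: cells exposed to compound for four days before flow analysis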
# MIN6 prolif = MIN6 beta-cell proliferation induction. MIN6 cells proliferation, ATPlite luminescence, 48 h; cells starved in 0.2% serum; 100% = growth in 10% serum. proliferation, % at 10 µM. actives 0.29% (n = 330,000). AID 2380;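 active = compounds whose signal lies at least 3.5 SD above the mean of all wells on their plate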;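 note: 0% = DMSO-treated cells in low-serum medium and 100% = 10% serum control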
# MT1-MMP act inh = inhibitors of human MT1-MMP activation. P50281. HT1080 RFP-PRO-GFP cells, GFP/RFP ratio fluorescence, overnight; percent of plate control window, DMSO zero. GFP/RFP ratio change, % at 20 µM. actives 0.061% (n = 360,000). AID 651647;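 active = GFP/RFP ratio change of at least 30% with cell ATP level not reduced by more than half and red fluorescence within 50% of control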
#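 Read-out: GFP/RFP fluorescence ratio; Test system: RFP-PRO-GFP reporter HT1080 cells; Compound dosing: single-point 20 µM compound, 1% DMSO; Times: overnight compound exposure at 37 °C.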
# SENP1 inh = blocks the human SENP1 SUMO protease catalytic domain | Q9P0U3 | recombinant SENP1 catalytic domain, CyPet-SUMO1-YPet FRET cleavage | inhibition, % at 10 µM | actives 0.21% (n = 360,000);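 active = inhibition at least 30% at 10 µM, raw YFP signal under a set limit, fluorescence ratio 0.5 to 1.5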;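 note: 0% = enzyme with DMSO and 100% = no enzyme wells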
#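 system = hSENP1 catalytic domain, recombinant | reagent = SFCypet-SUMO1-SFYpet substrate at 25 nM | doses = one dose per compound, 10 µM, 0.5% DMSO | incubation = enzyme reaction for 50 min at room temperature, dark | measured by = FRET, CFP and YFP emission | controls = no-enzyme low, enzyme-DMSO high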
# An asterisk follows results filed as active; i = inactive; ? = inconclusive; . = no result given; + = active, no number; ! = not active in a repeat. In the library only some 2.4% were active in any assay of this set; here they are far more common.
SMILES,NRP1-CendR mod,DAGLB inh,Myeloid diff 2,MIN6 prolif,MT1-MMP act inh,SENP1 inh
COc1cc2nc(-c3cccs3)oc(=O)c2cc1OC,27*,-1,.,-2,10,-1
Cc1nn2c(COc3ccc(NC(=O)C(C)C)cc3)nnc2c2ccccc12,-4,-2,i,2,1,0
Cn1c(=O)c2[nH]c(CCCCCCCc3nc4ccccc4[nH]3)nc2n(C)c1=O,-10,0,i,.,-3,-4
O=C1CCCC2=C1C(c1ccc(O)c(Br)c1)C1=C(CCCC1=O)N2c1ccccc1,4,-1,+,2,-8,-15
Cc1cc(C(=O)NN)c2cc(Br)ccc2n1,4,-1,i,-3,5,1
c1ccc2c(c1)NCC1CCCN21 (stereo unspecified),-24,5,+,-5,-13,2
CC(C)(C)OC(=O)N[C@H](C(=O)OC(C)(C)C)c1ccccc1,36*,-9,i,7,0,-1
CCCCNC(=O)C1C(c2ccc(C(F)(F)F)cc2)=Nc2ccccc2N1C(=O)c1ccc2nc(C)[nH]c2c1 (stereo unspecified),-8,.,i,.,1,9
COc1ccccc1N(Cc1ccccc1)S(=O)(=O)c1cccc(C(=O)O)c1,7,5,i,0,10,1
COC(=O)c1ccc2c(c1)c(-c1ccccc1)c(-c1ccccc1)n2C,32*,-14,i,.,-3,-1
O=C(O)CCCCCN1C(=O)/C(=C\c2ccc(-c3ccc(Cl)cc3)o2)SC1=S,-189,0,+,-6,-87,-32
Cc1cc(CN(C)C(=O)CC2C(=O)NCCN2Cc2c(F)cccc2Cl)on1 (stereo unspecified),1,1,i,-1,1,-5
Cc1cccc(C(=O)NCC(=O)N2CCC2)c1,7,0,i,-5,3,2
Cc1cc(NCC2CCCCC2)nc2ccccc12,6,-1,+,-3,4,1
Cc1cc(C)n(-c2nc3ccccc3nc2N2CCC(C)CC2)n1,-2,-12,i,-2,-8,-80
O=C(O)Cc1ccc(C(=O)c2ccccc2)s1,8,-1,i,-1,-5,-37
CCN1CCN(CCCNC(=O)C2CCN(c3nnc(-n4cccc4)s3)CC2)CC1,-6,0,+,-2,-1,0
Cc1ccc(F)cc1NC(=O)COC(=O)C1CC2CCCC(C1)C2=O (stereo unspecified),30*,-2,i,.,-1,2
CC(OC(=O)c1ccccc1C(=O)N(C)c1ccccc1)C(=O)Nc1ccc(C(N)=O)cc1 (stereo unspecified),2,1,i,-4,0,-1
Cc1cc(NC(=O)c2ccc(S(=O)(=O)Nc3ccccc3)cc2)no1,27*,-5,i,-1,-3,1
Cc1ccc(Nc2ncnc3sc(C)c(C)c23)cc1C,-3,-5,+,0,-5,-4
CCOC(=O)C1CCN(C(=O)CCn2c(=O)oc3ccccc32)CC1,-2,-4,i,.,-2,1
COC(=O)C1=C(C)NC(=S)NC1c1ccc(OCC(=O)N2CCCCC2)c(OC)c1 (stereo unspecified),-5,-2,i,6,-2,0
Cc1ccc2[nH]c3c(=O)n(CCN4CCOCC4)cnc3c2c1,4,-3,i,-1,3,0
O=C1NC(=O)N(Cc2ccccc2)C1=O,8,-2,+,1,2,4
SMILES,NRP1-CendR mod,DAGLB inh,Myeloid diff 2,MIN6 prolif,MT1-MMP act inh,SENP1 inh
CCC1=C(OC(=O)N(CC)CC)N2C(=O)OC(=NCC(=O)OC)[C@]2(Cc2ccccc2)[C@H]2C1=CC[C@H]1C(=O)N(CC(=O)OC)C(=O)[C@H]12,27*,-1,i,2,-7,10
CC1(C)S[C@@H]2[C@H](NC(=O)[C@H](N)c3ccccc3)C(=O)N2[C@H]1C(=O)O,-66,-1,+!,-1,5,-3
CCCCNC(=S)N1CCN(Cc2ccc3c(c2)OCO3)CC1,-6,-3,i,-2,4,-1
CCCCN(C(=O)c1cc(=O)[nH]c2ccccc12)c1c(N)n(CCCC)c(=O)[nH]c1=O,2,-1,+,0,-2,-11
COc1ccc(-c2nc(CS(=O)CC(=O)NC3CCCC(C)C3C)c(C)o2)cc1OC (stereo unspecified),6,0,+,-4,-5,1
Cc1ccnc(N2C(=O)c3cccc4c([N+](=O)[O-])ccc(c34)C2=O)c1,36*,-10,?,-4,-289,-19
CCOc1ccc2noc3c2c1C(=O)c1ccccc1-3,126,-156,i,-4,-79,-25
CN(N)c1nc(C(F)(F)F)nc2ccccc12,-5,-3,+,-1,-9,0
Cc1ccc(NC(=O)C2CCCN2C(=O)NC2CCCCC2)cc1F (stereo unspecified),-1,-2,i,2,-2,1
Cc1cc2c(cc1C)NC(CC(=O)NCc1ccccc1)C(=O)N2 (stereo unspecified),-27,2,+,-2,-14,-56
CS(=O)(=O)N1CCc2ccc(NC(=O)C3CCCO3)cc2C1 (stereo unspecified),1,-1,i,0,1,1
CC(C)CC(NS(=O)(=O)c1ccccc1S(=O)(=O)NC(CC(C)C)C(=O)O)C(=O)O (stereo unspecified),26*,-3,i,-4,0,2
Fc1ccccc1NC(=S)N(CCN1CCCCC1)Cc1ccco1,-1,0,i,1,-1,0
Cc1ccccc1OCC1Cc2c(nc(N)c(C#N)c2N)O1 (stereo unspecified),53*,3,i,2,9,-1
Cc1c(C(=O)NCc2ccc3c(c2)OCCO3)sc(=O)n1Cc1ccccc1C(F)(F)F,4,.,+,.,3,-4
COC(=O)CSc1nc2c(cnn2-c2ccc(F)cc2)c(=O)[nH]1,4,2,i,-2,0,-6
COCCCN(C(=O)c1cc2c(s1)CCCCC2)c1c(N)n(Cc2ccccc2)c(=O)[nH]c1=O,7,2,i,-1,0,0
O=C([C@H]1O[C@@H](n2ccc(=O)[nH]c2=O)[C@H](O)[C@@H]1O)N(CCC1=CCCCC1)CC1CC1,-4,.,i,.,4,3
